Assays:
[1] = target: T1, Chymotrypsinogen A (Bos taurus, UniProt P00766); assay: Inhibitory activity against bovine chymotrypsin
[2] = target: T2, Neutrophil elastase (Homo sapiens, UniProt P08246); assay: In vitro inhibitory activity against human leukocyte elastase (HLE) mediated hydrolysis of the synthetic substrate MeO-Suc-Ala-Ala-Pro-Val-pNA
T2 sequence (P08246 whole entry): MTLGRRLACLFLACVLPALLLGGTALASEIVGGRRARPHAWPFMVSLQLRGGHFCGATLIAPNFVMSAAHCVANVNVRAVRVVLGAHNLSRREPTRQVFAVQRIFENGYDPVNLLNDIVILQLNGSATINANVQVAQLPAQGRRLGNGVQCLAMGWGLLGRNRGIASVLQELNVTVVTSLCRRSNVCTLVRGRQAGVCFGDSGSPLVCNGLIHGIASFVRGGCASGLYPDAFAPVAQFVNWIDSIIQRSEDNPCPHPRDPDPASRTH

[3] = Ratio of the Ki value towards bovine chymotrypsin to that of HLE.
How it was run: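 Selectivity ratio computed as Ki against bovine pancreatic chymotrypsin divided by Ki against human leukocyte elastase. The elastase Ki came from inhibition of enzyme-catalysed hydrolysis of the chromogenic substrate MeOSuc-Ala-Ala-Pro-Val-pNA.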

[4] = target: T1, Chymotrypsinogen A; assay: Inhibitory activity against bovine chymotrypsin; No inhibition at the highest concentration tested (>150 uM)
[5] = target: Acetylcholinesterase (Electrophorus electricus, UniProt O42275); assay: Inhibitory activity against electric eel Acetylcholinesterase; No inhibition at the highest concentration tested (400 uM)
Acetylcholinesterase, sequence (O42275 whole entry): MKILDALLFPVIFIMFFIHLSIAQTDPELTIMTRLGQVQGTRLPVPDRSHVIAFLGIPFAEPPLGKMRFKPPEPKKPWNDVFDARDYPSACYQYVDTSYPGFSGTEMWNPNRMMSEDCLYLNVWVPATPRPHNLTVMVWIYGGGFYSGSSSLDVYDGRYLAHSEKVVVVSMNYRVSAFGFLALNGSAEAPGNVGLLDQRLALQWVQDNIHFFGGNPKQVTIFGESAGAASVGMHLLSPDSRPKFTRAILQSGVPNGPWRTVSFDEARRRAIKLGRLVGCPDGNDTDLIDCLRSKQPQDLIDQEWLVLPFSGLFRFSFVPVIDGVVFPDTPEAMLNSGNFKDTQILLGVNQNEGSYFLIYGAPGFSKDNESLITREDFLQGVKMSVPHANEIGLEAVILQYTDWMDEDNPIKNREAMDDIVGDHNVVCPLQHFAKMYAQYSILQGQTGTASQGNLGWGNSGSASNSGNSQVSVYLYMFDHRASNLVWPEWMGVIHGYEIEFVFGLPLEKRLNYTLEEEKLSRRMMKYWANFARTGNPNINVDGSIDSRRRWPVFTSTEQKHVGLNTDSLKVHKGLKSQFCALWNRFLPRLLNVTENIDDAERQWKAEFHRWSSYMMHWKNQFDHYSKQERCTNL

[6] = target: T3, Angiotensin-converting enzyme (Oryctolagus cuniculus, UniProt P12822); assay: Inhibitory activity against rabbit Angiotensin I converting enzyme
T3 sequence (P12822 whole entry): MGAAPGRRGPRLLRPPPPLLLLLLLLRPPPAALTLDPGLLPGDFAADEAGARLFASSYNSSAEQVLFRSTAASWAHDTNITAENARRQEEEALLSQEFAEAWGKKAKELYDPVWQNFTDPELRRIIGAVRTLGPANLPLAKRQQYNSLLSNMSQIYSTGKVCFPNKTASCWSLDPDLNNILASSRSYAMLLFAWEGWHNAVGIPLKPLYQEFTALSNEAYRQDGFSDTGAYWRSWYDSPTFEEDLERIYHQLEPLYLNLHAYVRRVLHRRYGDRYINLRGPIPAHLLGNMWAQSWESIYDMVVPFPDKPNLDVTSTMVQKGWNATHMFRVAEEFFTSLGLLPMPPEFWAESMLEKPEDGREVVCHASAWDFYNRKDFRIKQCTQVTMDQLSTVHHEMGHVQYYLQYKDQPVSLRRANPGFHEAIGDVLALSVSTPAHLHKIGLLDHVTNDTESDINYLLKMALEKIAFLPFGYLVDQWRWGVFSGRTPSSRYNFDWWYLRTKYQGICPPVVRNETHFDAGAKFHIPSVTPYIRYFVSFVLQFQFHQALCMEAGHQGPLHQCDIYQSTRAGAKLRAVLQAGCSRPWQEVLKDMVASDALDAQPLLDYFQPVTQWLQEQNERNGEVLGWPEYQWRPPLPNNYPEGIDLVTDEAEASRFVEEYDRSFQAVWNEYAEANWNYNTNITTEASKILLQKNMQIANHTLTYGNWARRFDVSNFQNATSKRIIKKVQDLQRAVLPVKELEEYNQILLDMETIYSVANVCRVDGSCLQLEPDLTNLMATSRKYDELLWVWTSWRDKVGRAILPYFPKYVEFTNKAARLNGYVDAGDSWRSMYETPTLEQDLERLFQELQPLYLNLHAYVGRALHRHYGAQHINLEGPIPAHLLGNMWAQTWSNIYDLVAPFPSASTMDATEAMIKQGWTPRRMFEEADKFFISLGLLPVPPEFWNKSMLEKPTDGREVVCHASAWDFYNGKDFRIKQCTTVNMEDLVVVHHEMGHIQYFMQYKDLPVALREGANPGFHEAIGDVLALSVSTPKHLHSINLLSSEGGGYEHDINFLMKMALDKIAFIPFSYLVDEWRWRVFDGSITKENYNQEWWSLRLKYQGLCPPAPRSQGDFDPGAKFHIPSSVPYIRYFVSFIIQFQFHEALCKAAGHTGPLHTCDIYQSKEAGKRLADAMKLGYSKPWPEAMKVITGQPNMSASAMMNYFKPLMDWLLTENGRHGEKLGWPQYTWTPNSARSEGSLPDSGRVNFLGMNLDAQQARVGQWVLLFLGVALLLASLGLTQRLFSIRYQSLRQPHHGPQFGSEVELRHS

[7] = target: T4, Cathepsin G (Homo sapiens, UniProt P08311); assay: Inhibitory activity against human cathepsin G.
T4 sequence (P08311 whole entry): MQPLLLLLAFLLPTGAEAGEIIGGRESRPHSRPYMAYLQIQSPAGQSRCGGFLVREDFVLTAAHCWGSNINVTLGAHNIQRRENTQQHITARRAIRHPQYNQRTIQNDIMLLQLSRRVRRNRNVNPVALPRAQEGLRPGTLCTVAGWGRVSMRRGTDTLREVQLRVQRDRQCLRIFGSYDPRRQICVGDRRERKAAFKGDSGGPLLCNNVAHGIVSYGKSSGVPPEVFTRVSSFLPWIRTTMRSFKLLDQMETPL

[8] = target: T5, Papain (Carica papaya, UniProt P00784); assay: Inhibitory activity against papain; No inhibition at the highest concentration tested (400 uM)
T5 sequence (P00784 whole entry): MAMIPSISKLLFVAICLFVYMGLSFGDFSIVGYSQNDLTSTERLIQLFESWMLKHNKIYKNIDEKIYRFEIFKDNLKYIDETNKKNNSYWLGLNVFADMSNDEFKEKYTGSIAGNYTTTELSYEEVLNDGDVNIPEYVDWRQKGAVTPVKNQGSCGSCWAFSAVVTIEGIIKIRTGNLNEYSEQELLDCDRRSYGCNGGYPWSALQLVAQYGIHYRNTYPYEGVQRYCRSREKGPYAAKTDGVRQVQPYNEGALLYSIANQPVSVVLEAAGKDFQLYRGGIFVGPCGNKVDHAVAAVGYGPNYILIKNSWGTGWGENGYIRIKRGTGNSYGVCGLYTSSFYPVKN

[9] = target: T6, Serine protease 1 (Bos taurus, UniProt P00760); assay: Inhibitory activity against bovine trypsin; No inhibition at the highest concentration tested (400 uM)
T6 sequence (P00760 whole entry): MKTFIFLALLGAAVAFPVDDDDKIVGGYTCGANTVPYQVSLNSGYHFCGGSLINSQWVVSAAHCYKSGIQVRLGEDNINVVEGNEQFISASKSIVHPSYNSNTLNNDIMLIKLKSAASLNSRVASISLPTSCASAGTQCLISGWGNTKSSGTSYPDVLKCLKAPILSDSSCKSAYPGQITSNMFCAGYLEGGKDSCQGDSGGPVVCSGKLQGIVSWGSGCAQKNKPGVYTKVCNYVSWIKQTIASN

[10] = target: Prothrombin (Homo sapiens, UniProt P00734); assay: Inhibitory activity against human thrombin mediated hydrolysis of the synthetic substrate […]; No inhibition at the highest concentration tested (400 uM)

| Ki [2] | Structure (SMILES) | other results |
| --- | --- | --- |
| 6.1 nM | CC(C)C(NC(=O)Cn1c(-c2ccccc2)cc2c3ccccc3nc-2c1O)C(=O)C(F)(F)F (configuration not stated) | Ki [1]: 430 nM; Ratio [3]: 70 |
| 210 nM | CC(C)C(NC(=O)Cn1ccc2c3cc(Cl)ccc3nc-2c1O)C(=O)C(F)(F)F (configuration not stated) |  |
| 1000 nM | CC(C)C(NC(=O)CN1CCc2c([nH]c3ccc(Cl)cc23)C1=O)C(=O)C(F)(F)F (configuration not stated) |  |
| 4.9 nM | CC(C)C(NC(=O)Cn1c(-c2ccccc2)cc2c3cccc(C=O)c3nc-2c1O)C(=O)C(F)(F)F (configuration not stated) |  |
|  | CC(C)C(NC(=O)Cn1c(-c2ccccc2)cc2c3cccc(C(=O)O)c3nc-2c1O)C(=O)C(F)(F)F (configuration not stated) | Ki [1]: 43000 nM |
| 9.6 nM | COP(=O)(OC)c1ccc2nc3c(O)n(CC(=O)NC(C(=O)C(F)(F)F)C(C)C)c(-c4ccccc4)cc-3c2c1 (configuration not stated) |  |
| 17 nM | COc1cccc2c3cc(-c4ccccc4)n(CC(=O)NC(C(=O)C(F)(F)F)C(C)C)c(O)c-3nc12 (configuration not stated) |  |
| 730 nM | CC(C)C(NC(=O)Cn1ccc2c3cccc(C(N)=O)c3nc-2c1O)C(=O)C(F)(F)F (configuration not stated) |  |
| 510 nM | CC(C)C(NC(=O)Cn1ccc2c3ccc(C(=O)O)cc3nc-2c1O)C(=O)C(F)(F)F (configuration not stated) |  |
| 340 nM | CCOC(=O)c1ccc2c3ccn(CC(=O)NC(C(=O)C(F)(F)F)C(C)C)c(O)c-3nc2c1 (configuration not stated) |  |
| 350 nM | COc1ccc2nc3c(O)n(CC(=O)NC(C(=O)C(F)(F)F)C(C)C)ccc-3c2c1 (configuration not stated) |  |
| 290 nM | CC(C)C(NC(=O)Cn1ccc2c3ccccc3nc-2c1O)C(=O)C(F)(F)F (configuration not stated) | Ki [4]: No inhibition |
| 28 nM | CC(C)c1cc2c3cccc(C#N)c3nc-2c(O)n1CC(=O)NC(C(=O)C(F)(F)F)C(C)C (configuration not stated) |  |
| 52 nM | COP(=O)(OC)c1cccc2c3cc(-c4ccccc4)n(CC(=O)NC(C(=O)C(F)(F)F)C(C)C)c(O)c-3nc12 (configuration not stated) | Ki [1]: 26000 nM; Ratio [3]: 500 |
| 1100 nM | COc1ccc2[nH]c3c(c2c1)CCN(CC(=O)NC(C(=O)C(F)(F)F)C(C)C)C3=O (configuration not stated) |  |
| 15 nM | CC(C)C(NC(=O)Cn1c(-c2ccccc2)cc2c3cccc(OS(C)(=O)=O)c3nc-2c1O)C(=O)C(F)(F)F (configuration not stated) |  |
| 1100 nM | CC(C)C(NC(=O)CN1CCc2c([nH]c3ccccc23)C1=O)C(=O)C(F)(F)F (configuration not stated) |  |
| 19 nM | CC(C)c1cc2c3cccc(C(=O)O)c3nc-2c(O)n1CC(=O)NC(C(=O)C(F)(F)F)C(C)C (configuration not stated) |  |
| 6.6 nM | CC(C)C(NC(=O)Cn1c(-c2ccccc2)cc2c3cccc(C#N)c3nc-2c1O)C(=O)C(F)(F)F (configuration not stated) | Ki [1]: 180 nM; Ratio [3]: 27 |
| 54 nM | CC(C)c1cc2c3ccccc3nc-2c(O)n1CC(=O)NC(C(=O)C(F)(F)F)C(C)C (configuration not stated) | Ki [1]: 1100 nM; Ratio [3]: 20 |
| 27 nM | CC(C)C(NC(=O)CN1CCc2c([nH]c3c(C(=O)O)cccc23)C1=O)C(=O)C(F)(F)F (configuration not stated) |  |
| 6.7 nM | CC(C)C(NC(=O)Cn1c(-c2ccccc2)cc2c3cccc(O)c3nc-2c1O)C(=O)C(F)(F)F (configuration not stated) |  |
| 2500 nM | CCOC(=O)c1cccc2c3ccn(CC(=O)NC(C(=O)C(F)(F)F)C(C)C)c(O)c-3nc12 (configuration not stated) |  |
| 24 nM | COC(=O)Oc1cccc2c3cc(-c4ccccc4)n(CC(=O)NC(C(=O)C(F)(F)F)C(C)C)c(O)c-3nc12 (configuration not stated) |  |
| 130 nM | COC(=O)c1cccc2c3cc(-c4ccccc4)n(CC(=O)NC(C(=O)C(F)(F)F)C(C)C)c(O)c-3nc12 (configuration not stated) |  |

| Structure (SMILES) | Ki [2] | other results |
| --- | --- | --- |
| CC(C)C(NC(=O)Cn1ccc2c3cccc(C(=O)O)c3nc-2c1O)C(=O)C(F)(F)F (configuration not stated) | 22 nM | Ki [5]: No inhibition; Ki [6]: 94000 nM; Ki [4]: No inhibition; Ki [7]: 130000 nM; Ki [8]: No inhibition; Ki [9]: No inhibition; Ki [10]: No inhibition |
